# Measurements gathered from unrelated publications.
# Lines come from different studies, so protocols differ.
# Target: Mitogen-activated protein kinase kinase kinase 2 (MAP3K2, Homo sapiens, UniProt Q9Y2U5)
# Residues used in one study (Q9Y2U5 1-619): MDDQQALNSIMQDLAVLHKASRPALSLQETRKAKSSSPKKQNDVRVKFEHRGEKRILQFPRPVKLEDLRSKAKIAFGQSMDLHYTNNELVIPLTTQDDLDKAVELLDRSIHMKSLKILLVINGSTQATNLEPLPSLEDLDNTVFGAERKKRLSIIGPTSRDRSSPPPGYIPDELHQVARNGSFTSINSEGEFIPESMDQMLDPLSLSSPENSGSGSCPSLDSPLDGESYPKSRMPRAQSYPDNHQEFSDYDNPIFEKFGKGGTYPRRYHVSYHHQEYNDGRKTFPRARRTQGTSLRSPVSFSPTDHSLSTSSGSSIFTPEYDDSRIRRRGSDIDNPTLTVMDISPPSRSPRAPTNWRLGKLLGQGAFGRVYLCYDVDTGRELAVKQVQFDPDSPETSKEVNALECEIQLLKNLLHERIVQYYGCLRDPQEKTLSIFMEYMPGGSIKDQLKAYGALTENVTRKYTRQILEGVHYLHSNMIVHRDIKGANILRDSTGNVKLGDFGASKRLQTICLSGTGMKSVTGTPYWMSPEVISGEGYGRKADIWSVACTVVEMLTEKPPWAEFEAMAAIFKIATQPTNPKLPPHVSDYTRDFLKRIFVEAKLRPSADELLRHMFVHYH
SMILES,test,conditions,remaining binding
Cc1cnc(Nc2ccc(C(=O)N3CCC(N4CCCC4)CC3)cc2)nc1-c1cc2ccccc2s1,"binding, competition with immobilised ligand",1 µM,5.1%
CCN1CCN(Cc2ccc(C(=O)Nc3ccc(C)c(Oc4ccc5c(c4)CC(=O)N5)c3)cc2C(F)(F)F)CC1,"binding, competition with immobilised ligand",1 µM,100%
c1cncc(-c2cccc(Nc3nccc(NC4CCCCC4)n3)c2)c1,"binding, competition with immobilised ligand",10 µM,48%
CN(C)c1nccc(-c2cnn3ncccc23)n1,binding,1 µM,78%
Cc1nc(N2CC[C@@H](O)C2)ncc1-c1cc(C(F)(F)F)cc2[nH]ncc12,"binding, competition with immobilised ligand",1 µM,60%
N[C@H]1CCN(c2nccc(-c3cnn4ncccc34)n2)C1,binding,1 µM,100%
O=C(c1ccc(Nc2nccc(-c3cc4ccccc4s3)n2)cc1)N1CCC(N2CCCC2)CC1,"binding, competition with immobilised ligand",1 µM,43%
O=C(Nc1cccnn1)N1CCC(=Cc2cccc(Oc3ccc(C(F)(F)F)cn3)c2)CC1,"cell-free assay, competition with immobilised ligand",1 µM,100%
Nc1ncc2c(n1)-c1c([nH]c3ccc(C#CC4CC4)cc13)CCCC2,"binding, competition with immobilised ligand",1 µM,85%
COc1ccnn2ncc(-c3ccnc(N(C)C)n3)c12,binding,1 µM,87%
CN(C)CC#Cc1ccc(OCCCc2sc(N3CCc4cccc(C(=O)Nc5nc6ccccc6s5)c4C3)nc2C(=O)O)c(F)c1,"cell-free assay, competition with immobilised ligand",1 µM,75%
F[C@@H]1CCN(c2nccc(-c3cnn4ncccc34)n2)C1,binding,1 µM,92%
COc1cnc(Nc2cccc(S(N)(=O)=O)c2)nc1N1CCN(c2ccccc2)CC1,"binding, competition with immobilised ligand",1 µM,68%
CCC(=N\O)/C(C)=C/c1ccc(F)cc1,"cell-free assay, competition with immobilised ligand",1 µM,85%
CN(CCCC(F)(F)F)c1nccc(-c2cnn3ncccc23)n1,binding,1 µM,96%
O=C(NCC1CCOCC1)c1n[nH]cc1NC(=O)c1c(F)cccc1F,"binding, competition with immobilised ligand",1 µM,73%
CCCCN(CCCC)C(=O)CN1C[C@@H](c2cc(OC)c3c(c2)OCO3)[C@H](C(=O)O)[C@H]1CC(C)(C)CCC,"cell-free assay, competition with immobilised ligand",1 µM,84.6%
C[C@@H]1CCN(c2nccc(-c3cnn4ncccc34)n2)C1,binding,1 µM,79%
O=C(NCCCN1CCOCC1)c1ccc(Nc2nccc(-c3cc4ccccc4s3)n2)cc1,"binding, competition with immobilised ligand",1 µM,24%
C[C@@H]1CN(c2cc(-c3nn(C)c4ccc(OC5(C)CC5)cc34)ncn2)C[C@H](C)O1,"cell-free assay, competition with immobilised ligand",1 µM,83%
COc1ncc2cc3ccccc3nc2c1C#N,"cell-free assay, competition with immobilised ligand",5 µM,91%
